≈ marks a conversion by molar mass, not a printed value. Some results are limits rather than exact numbers.

What all share (type): functional
In experiment [1] the test system is Mycobacterium tuberculosis. In words: Antimycobacterial activity against Mycobacterium tuberculosis H37Rv 331/88 after 14 days by micromethod. The following applies: H37Rv 331/88, 336 h. The method, boiled down: (§1)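 Micromethod in Sula semisynthetic medium, with compounds added as DMSO solutions at 1000, 500, 250, 125, 62, 32, 16, 8, 4, 2, 1, 0.5, 0.25. Inoculum dilutions: H37Rv 10^-3; M. avium 330/88 10^-5; M. kansasii 235/80 10^-4; M. kansasii 6509/96 10^-5. Incubated at 37 °C, read at 14 and 21 days, and at 7 days for M. kansasii. MIC was the lowest concentration inhibiting growth.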

The test system of experiment [2] is Mycobacterium tuberculosis. The experiment in a line: Antimycobacterial activity against Mycobacterium tuberculosis H37Rv 331/88 after 21 days by micromethod. The following applies: H37Rv 331/88, 504 h. The method, boiled down: as §1
Experiment [3] deals with Mycobacterium avium. The experiment in a line: Antimycobacterial activity against multidrug-resistant Mycobacterium avium 330/88 after 14 days by micromethod. The following applies: 330/88, 336 h. The method, boiled down:
as §1

Experiment [4] relates to Mycobacterium avium. The experiment in a line: Antimycobacterial activity against multidrug-resistant Mycobacterium avium 330/88 after 21 days by micromethod. The following applies: 330/88, 504 h. The method, boiled down: as §1
Experiment [5] relates to Mycobacterium kansasii. The experiment in a line: Antimycobacterial activity against Mycobacterium kansasii 235/80 after 7 days by micromethod. Particulars: 235/80, 168 h. The method, boiled down:
as §1

In experiment [6] the test system is Mycobacterium kansasii. In words: Antimycobacterial activity against Mycobacterium kansasii 235/80 after 14 days by micromethod. Particulars: 235/80, 336 h. The method, boiled down: as §1
For experiment [7], the system named is Mycobacterium kansasii. The experiment in a line: Antimycobacterial activity against Mycobacterium kansasii 235/80 after 21 days by micromethod. The following applies: 235/80, 504 h. The method, boiled down:
as §1

The subject of experiment [8] is Mycobacterium kansasii. In words: Antimycobacterial activity against Mycobacterium kansasii 6509/96 after 7 days by micromethod. The following applies: 6509/96, 168 h. The method, boiled down:
as §1

In experiment [9] the test system is Mycobacterium kansasii. In words: Antimycobacterial activity against Mycobacterium kansasii 6509/96 after 14 days by micromethod. Particulars: 6509/96, 336 h. The method, boiled down: as §1
Experiment [10] relates to Mycobacterium kansasii. The experiment in a line: Antimycobacterial activity against Mycobacterium kansasii 6509/96 after 21 days by micromethod. Particulars: 6509/96, 504 h. The method, boiled down:
as §1

Experiment [11] concerns Candida albicans. In words: Antifungal activity against Candida albicans ATCC 44859 after 24 hrs by broth microdilution method. Particulars: ATCC 44859, 24 h. In general terms: Dilution methods test growth across graded concentrations, often in twofold steps.
The subject of experiment [12] is Candida albicans. The experiment in a line: Antifungal activity against Candida albicans ATCC 44859 after 48 hrs by broth microdilution method. The following applies: ATCC 44859, 48 h.
Experiment [13] concerns Candida tropicalis. In words: Antifungal activity against Candida tropicalis 156 after 24 hrs by broth microdilution method. Particulars: Candida tropicalis, 156, 24 h.
Experiment [14] concerns Candida tropicalis. In words: Antifungal activity against Candida tropicalis 156 after 48 hrs by broth microdilution method. Particulars: Candida tropicalis, 156, 48 h.
For experiment [15], the system named is Pichia kudriavzevii. The experiment in a line: Antifungal activity against Candida krusei E28 after 24 hrs by broth microdilution method. The following applies: E28, 24 h.
Experiment [16] has as its system Pichia kudriavzevii. In words: Antifungal activity against Candida krusei E28 after 48 hrs by broth microdilution method. Particulars: E28, 48 h.
Experiment [17] concerns Nakaseomyces glabratus. In words: Antifungal activity against Candida glabrata 20/I after 24 hrs by broth microdilution method.
In experiment [18] the test system is Nakaseomyces glabratus. In words: Antifungal activity against Candida glabrata 20/I after 48 hrs by broth microdilution method.
Experiment [19] concerns Trichosporon beigelii. In words: Antifungal activity against Trichosporon beigelii 1188 after 24 hrs by broth microdilution method. Particulars: Trichosporon beigelii, 1188, 24 h.
The subject of experiment [20] is Trichosporon beigelii. The experiment in a line: Antifungal activity against Trichosporon beigelii 1188 after 48 hrs by broth microdilution method. Particulars: Trichosporon beigelii, 1188, 48 h.
In experiment [21] the test system is Aspergillus fumigatus. In words: Antifungal activity against Aspergillus fumigatus 231 after 24 hrs by broth microdilution method. The following applies: Aspergillus fumigatus, 231, 24 h.
In experiment [22] the test system is Aspergillus fumigatus. In words: Antifungal activity against Aspergillus fumigatus 231 after 48 hrs by broth microdilution method. Particulars: Aspergillus fumigatus, 231, 48 h.
Experiment [23] has as its system Lichtheimia corymbifera. In words: Antifungal activity against Absidia corymbifera 272 after 24 hrs by broth microdilution method. The following applies: Lichtheimia corymbifera, 272, 24 h.
In experiment [24] the test system is Lichtheimia corymbifera. The experiment in a line: Antifungal activity against Absidia corymbifera 272 after 48 hrs by broth microdilution method. The following applies: Lichtheimia corymbifera, 272, 48 h.
In experiment [25] the test system is Trichophyton mentagrophytes. In words: Antifungal activity against Trichophyton mentagrophytes after 24 hrs by broth microdilution method.
Experiment [26] concerns Trichophyton mentagrophytes. In words: Antifungal activity against Trichophyton mentagrophytes after 48 hrs by broth microdilution method.

For `Nc1ccc(C(=O)O)c(O)c1` [AMINOSALICYLIC ACID], the MIC (usually the least concentration at which growth counts as inhibited) in experiment [1] is 62.5 µM (≈ 9.57 µg/mL); in [2], 62.5 µM (≈ 9.57 µg/mL); in the experiment with Mycobacterium avium [3], 32 µM (≈ 4.9 µg/mL); in the experiment on Mycobacterium avium [4], 125 µM (≈ 19.1 µg/mL); in the experiment with Mycobacterium kansasii [5], 125 µM (≈ 19.1 µg/mL); against Mycobacterium kansasii [6] it was 1000 µM (≈ 153 µg/mL). Further, the MIC is > 1000 µM in the experiment on Mycobacterium kansasii [7], 32 µM (≈ 4.9 µg/mL) in the experiment with Mycobacterium kansasii [8], 125 µM (≈ 19.1 µg/mL) against Mycobacterium kansasii [9] and 500 µM (≈ 76.6 µg/mL) with Mycobacterium kansasii [10].

In the case of `OC(Cn1cncn1)(Cn1cncn1)c1ccc(F)cc1F` [FLUCONAZOLE], the MIC in the experiment with Candida albicans [11] is 0.06 µM (≈ 0.0184 µg/mL); against Candida albicans [12], 0.12 µM (≈ 0.0368 µg/mL); against Candida tropicalis [13], 0.12 µM (≈ 0.0368 µg/mL); against Candida tropicalis [14], > 125 µM; against Pichia kudriavzevii [15], 3.91 µM (≈ 1.2 µg/mL); with Pichia kudriavzevii [16], 15.6 µM (≈ 4.78 µg/mL). For the same compound, the MIC against Nakaseomyces glabratus [17] was 0.98 µM (≈ 0.3 µg/mL); against Nakaseomyces glabratus [18] it was 3.91 µM (≈ 1.2 µg/mL); against Trichosporon beigelii [19], 0.24 µM (≈ 0.0735 µg/mL); in the experiment with Trichosporon beigelii [20], 0.48 µM (≈ 0.147 µg/mL); in the experiment on Aspergillus fumigatus [21], > 125 µM; against Aspergillus fumigatus [22], > 125 µM. The MIC in the experiment with Lichtheimia corymbifera [23] is > 125 µM; against Lichtheimia corymbifera [24], > 125 µM; in experiment [25], 1.95 µM (≈ 0.597 µg/mL); in [26], 3.91 µM (≈ 1.2 µg/mL).

With `NNC(=O)c1ccncc1` [ISONIAZID], the MIC is 0.5 µM (≈ 0.0686 µg/mL) in experiment [1]; 0.5 µM (≈ 0.0686 µg/mL) in experiment [2]; > 250 µM against Mycobacterium avium [3]; > 250 µM against Mycobacterium avium [4]; > 250 µM against Mycobacterium kansasii [5]; > 250 µM with Mycobacterium kansasii [6]. Further, the MIC is > 250 µM against Mycobacterium kansasii [7], 2 µM (≈ 0.274 µg/mL) in the experiment on Mycobacterium kansasii [8], 4 µM (≈ 0.549 µg/mL) with Mycobacterium kansasii [9] and 4 µM (≈ 0.549 µg/mL) in the experiment with Mycobacterium kansasii [10].

Values taken from ChEMBL document CHEMBL1629494, “New amino acid esters of salicylanilides active against MDR-TB and other microbes” (Eur J Med Chem, 2010).
